The nature of the series: Drug uptake in human HCT-116 cells xenografted in BomTac:NMRI-Foxn1nu mouse plasma at 35 mg/kg, iv measured after 168 hrs by HPLC-MS/MS analysis. It counts as ADME, organism-based. In a few lines: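 Female nude mice bearing s.c. HCT 116 xenografts (2 × 10⁶ cells), n = 3 per time point, given a single i.v. dose. Tumor, organs and EDTA plasma collected at 1, 8, 24, 48, 96 and 168 h. Tissue extracts and plasma analysed by HPLC-MS/MS. Tissue nmol/mg converted to nmol/L assuming density 1.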
In general terms: A xenograft is tissue or cells of one species grown in another, often human tumour cells in immunodeficient mice.

In the case of `CC[C@@H]1C(=O)N(C)c2cnc(Nc3ccc(C(=O)N[C@H]4CC[C@H](N5CCN(CC6CC6)CC5)CC4)cc3OC)nc2N1C(C)C` [VOLASERTIB], the concentration at 168 h is 8 nM.

These data come from ChEMBL document CHEMBL5661977, “BI 6727, a Polo-like kinase inhibitor with improved pharmacokinetic profile and broad antitumor activity” (Clin Cancer Res, 2009).
